Calls of active or inactive are those of the source. The rule behind the calls is not given here.
How the values were obtained:
Mus musculus [1] = experiment: Potency index, ratio of chlordiazepoxide ED50 to compound ED50 for anticonvulsant activity in po dosed albino Swiss-Webster mouse assessed as reduction of maximum electro shock-induced seizure; format: functional
[2] = Toxicity in po dosed albino Swiss-Webster mouse; format: organism-based; details: in vivo
Mus musculus [3] = experiment: Potency index, ratio of chlordiazepoxide ED50 to compound ED50 for muscle relaxing activity in po dosed albino Swiss-Webster mouse; format: functional
Mus musculus [4] = experiment: Potency index, ratio of chlordiazepoxide ED50 to compound ED50 for anticonvulsant activity in po dosed albino Swiss-Webster mouse assessed as reduction of pentylenetetrazole-induced seizure; format: functional
Mus musculus [5] = experiment: Potency index, ratio of chlordiazepoxide ED50 to compound ED50 for behavioral activity in po dosed albino Swiss-Webster mouse by fighting test; format: functional
Mus musculus [6] = experiment: Potency index, ratio of chlordiazepoxide ED50 to compound ED50 for anticonvulsant activity in po dosed albino Swiss-Webster mouse assessed as reduction of minimum electro shock-induced seizure; format: functional
Mus musculus [7] = experiment: Potency index, ratio of chlordiazepoxide ED50 to compound ED50 for hypnotic activity in po dosed albino Swiss-Webster mouse; format: functional
[8] = 1-Octanol-aqueous phosphate buffer partition coefficient, log P of the compound at pH 7.35; format: physicochemical
Outline: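 Concentrations in each phase (C_oct, C_w) measured by UV spectrophotometry. P_oct = C_oct/C_w, reported as log P_oct.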

Mus musculus [9] = experiment: Anticonvulsant activity in po dosed albino Swiss-Webster mouse assessed as reduction of pentylenetetrazole-induced seizure; format: functional, organism-based
Outline: (§1)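 Oral dosing in male and female albino Swiss-Webster mice weighing 25–30 g, six mice per group. ED50 determined with 95% confidence limits.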

Mus musculus [10] = experiment: Anticonvulsant activity in po dosed albino Swiss-Webster mouse assessed as reduction of maximum electro shock-induced seizure; format: functional, organism-based; outline: as §1
Mus musculus [11] = experiment: Muscle relaxing activity in po dosed albino Swiss-Webster mouse; format: functional, organism-based; outline: as §1
Mus musculus [12] = experiment: Anticonvulsant activity in po dosed albino Swiss-Webster mouse assessed as reduction of minimum electro shock-induced seizure; format: functional, organism-based; outline: as §1

Row | Structure (SMILES) | Ratio ED50 (Mus musculus [1]) | LD50 [2] [µmol/kg] | Ratio ED50 (Mus musculus [3]) | Ratio ED50 (Mus musculus [4]) | Ratio ED50 (Mus musculus [5]) | Ratio ED50 (Mus musculus [6]) | Ratio ED50 (Mus musculus [7]) | logD [8] | Activity (Mus musculus [9]) | Activity (Mus musculus [10]) | Activity (Mus musculus [11]) | Activity (Mus musculus [12])
1 | CC(=O)OC[C@H]1O[C@@H](OCCOC2N=C(c3ccccc3)c3cc(Cl)ccc3NC2=O)[C@H](OC(C)=O)[C@@H](OC(C)=O)[C@@H]1OC(C)=O (mixture of isomers) | 3.4 | 17200 | 0.75 | 13.8 | 1.83 | 1.02 | 0.76 |  |  |  |  | 
2 | O=C1Nc2ccc(Cl)cc2C(c2ccccc2)=NC1OCCO (centres undefined) | 0.58 | 18100 | 1.3 | 10.3 | 1.7 | 0.4 | 0.35 | 1.99 |  |  |  | 
3 | CC(=O)OC[C@H]1O[C@H](OCCOC2N=C(c3ccccc3)c3cc(Cl)ccc3NC2=O)[C@H](OC(C)=O)[C@@H](OC(C)=O)[C@@H]1OC(C)=O (mixture of isomers) | 3.6 | 17300 | 0.68 | 13.4 | 1.78 | 0.98 | 0.9 |  |  |  |  | 
4 | CN1C(=O)C(OCC2COC(C)(C)O2)N=C(c2ccccc2)c2cc(Cl)ccc21 (centres undefined) |  | 9160 |  |  | 1.9 |  | 2.3 | 2.37 | inactive | inactive | inactive | inactive
5 | CC1(C)OCC(COC2N=C(c3ccccc3)c3cc(Cl)ccc3NC2=O)O1 (centres undefined) |  | 9980 |  |  | 1.7 |  | 0.52 | 2.14 | inactive | inactive | inactive | inactive
6 | O=C1Nc2ccc(Cl)cc2C(c2ccccc2Cl)=NC1OCCO (centres undefined) | 1.2 | 9360 | 1.86 | 33.6 | 17.8 | 2.8 | 0.65 | 2.04 |  |  |  | 
7 | CNC1=Nc2ccc(Cl)cc2C(c2ccccc2)=[N+]([O-])C1 [CHLORDIAZEPOXIDE] |  |  |  |  |  |  |  | 2.5 |  |  |  | 
8 | CN1CCN=C(c2ccccc2)c2cc(Cl)ccc21 [MEDAZEPAM] | 0.81 | 5240 | 1.3 | 6.2 | 1 | 0.32 | 0.3 | 4.05 |  |  |  | 
9 | CN1C(=O)C(OC(=O)C(Cl)(Cl)Cl)N=C(c2ccccc2)c2cc(Cl)ccc21 (centres undefined) | 5.2 | 5600 | 1.93 | 15.3 | 1.3 | 1.62 | 0.9 |  |  |  |  | 
10 | O=C1Nc2ccc(Cl)cc2C(c2ccccc2)=NC1OC(=O)C(Cl)(Cl)Cl (centres undefined) | 5.7 | 6850 | 1.6 | 16.5 | 1.92 | 1.32 | 0.73 |  |  |  |  | 
11 | O=C1Nc2ccc(Cl)cc2C(c2ccccc2Cl)=NC1OCC(O)CO (centres undefined) | 4.68 | 7820 | 1.25 | 36.8 | 15.3 | 0.86 | 0.58 | 1.96 |  |  |  | 
12 | CC1(C)OCC(COC2N=C(c3ccccc3Cl)c3cc(Cl)ccc3NC2=O)O1 (centres undefined) |  | 7590 |  |  | 2.3 |  | 2 | 2.48 | inactive | inactive | inactive | inactive
13 | O=C1Nc2ccc(Cl)cc2C(c2ccccc2)=NC1OCC(O)CO (centres undefined) | 2.3 | 16600 | 0.7 | 12.5 | 1.4 | 0.52 | 0.51 | 1.71 |  |  |  | 
14 | CN1C(=O)C(OCCO)N=C(c2ccccc2)c2cc(Cl)ccc21 (centres undefined) | 0.8 | 17400 | 1.1 | 12.5 | 1.5 | 8.3 | 0.4 | 1.98 |  |  |  | 
15 | CN1C(=O)C(OCC(O)CO)N=C(c2ccccc2)c2cc(Cl)ccc21 (centres undefined) | 0.38 | 16000 | 0.8 | 10.3 | 1 |  | 0.42 | 1.74 |  |  |  | inactive

Source: ChEMBL document CHEMBL3244313, “Synthesis of some carbon-3 substituted 1,4-benzodiazepin-2-ones and their central nervous system effects” (J Med Chem, 1979)
